Results of several laboratories.
CDK5: Cyclin-dependent kinase 5 (CDK5, Homo sapiens, UniProt Q00535)
CDK5 with p35: Cyclin-dependent kinase 5, with p35 (CDK5, Homo sapiens, UniProt Q00535)
CDK5 with p25: Cyclin-dependent kinase 5, with p25 (CDK5, Homo sapiens, UniProt Q00535)

With `CNC(=O)c1ccc(Nc2ncc(C(F)(F)F)c(NCc3nccnc3N(C)S(C)(=O)=O)n2)cc1` the remaining binding was 81% (CDK5; cell-free assay, competition with immobilised ligand; 0.1 µM).
`CC(C)c1ccc(NC(=O)c2cccs2)c(-c2nc3ccccc3[nH]c2=O)c1` has an activity vs control of 103% (CDK5 with p35; enzyme activity, inhibitor; 1 µM).
With `Cc1cc(NC(=O)c2cccc3cc(-c4cccc5[nH]nc(N)c45)ccc23)ccc1F` the activity vs control was 103% (CDK5 with p35; enzyme activity, inhibitor; 0.1 µM).
`CCCOc1ccc(OC)c(F)c1C(=O)c1ccc(C(=O)N[C@@H]2CNC[C@H]2NC(=O)c2ccc3[nH]ncc3c2)cc1` has a remaining activity of 85% (CDK5 with p25; enzyme activity, inhibitor; 0.75 µM).
The remaining binding of `C[C@H](c1ccnc(Nc2nc3ccc(-c4cc(N(C)C)ncn4)cc3[nH]2)c1)N1CCN(C(=O)CC(F)(F)F)CC1` is reported as 86% (CDK5; cell-free assay, competition with immobilised ligand; 0.1 µM).
For `Cc1ccc(NC(=O)c2ccc(C)c(C(F)(F)F)c2)cc1C#Cc1nn(C2CCC(O)CC2)c2ncnc(N)c12` (stereo not shown), the remaining signal was 87% (CDK5 with p25; cell-free assay; 10 µM).
For `O=C1Nc2ccc(Cl)cc2C1=Cc1cc(Cl)c(O)c(Cl)c1`, the remaining signal was 82.6% (CDK5 with p25; cell-free assay; 0.5 µM).
For `CC(C)CC(=O)N1CCc2nc(-c3ccc(Br)cc3)nc(N(C)Cc3ccccc3)c2C1`, the remaining binding was 100% (CDK5; cell-free assay, competition with immobilised ligand; 0.1 µM).
The remaining signal of `Oc1ccc(-c2nc(-c3ccncc3)c(-c3ccc(F)cc3)[nH]2)cc1` is reported as 96% (CDK5 with p25; cell-free assay; 0.5 µM).
`CC[C@H](C)[C@H](NC(=O)[C@H](CCC(N)=O)NC(=O)[C@H](CC(C)C)NC(=O)[C@H](CCSC)NC(=O)[C@H](CCCCN)NC(=O)[C@H](CO)NC(=O)[C@H](CO)NC(=O)[C@H](CCSC)NC(=O)[C@H](CC(C)C)NC(=O)[C@H](CC(N)=O)NC(=O)[C@@H](NC(=O)[C@@H](NC(=O)[C@H](CO)NC(=O)[C@H](CC(C)C)NC(=O)[C@H](CS)NC(=O)[C@H](CCCNC(=N)N)NC(=O)[C@H](CC(=O)O)NC(=O)[C@H](Cc1c[nH]c2ccccc12)NC(=O)[C@H](Cc1ccccc1)NC(=O)[C@H](C)NC(=O)[C@H](CCC(=O)O)NC(=O)[C@@H](N)CCCCN)C(C)C)[C@@H](C)CC)C(=O)N[C@@H](CC(N)=O)C(=O)N[C@@H](C)C(=O)O` gave a remaining activity of 59% (CDK5 with p25; enzyme activity, inhibitor, radiometric; 100 µM, 20 min).
